Laboratory results taken from ChEMBL document CHEMBL5705905, “Pharmacological targeting of kinases MST1 and MST2 augments tissue repair and regeneration” (Sci Transl Med, 2016).
Active and inactive are the calls of the source. The calls are words filed in the database; no cut-off is given here.

Legend:
[1] = target: High affinity nerve growth factor receptor (Homo sapiens) (UniProt P04629); experiment: Inhibition of TRKA (unknown origin) assessed as remaining activity at 1 uM by Kinome scan method relative to control
[2] = target: Wee1-like protein kinase 2 (Homo sapiens) (UniProt P0C1S8); experiment: Inhibition of WEE2 (unknown origin) assessed as remaining activity at 1 uM by Kinome scan method relative to control
[3] = Toxicity in mouse assessed as cancer cell growth at 1 mg/kg, ip administered for 2 months; assay type: organism-based; conditions: in vivo, 1460 h
Outline: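 Wild-type mice were given 1 mg/kg i.p. daily for 2 months and examined for cancer growth and serum α-fetoprotein.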

[4] = system: Tyrosine-protein kinase ABL1 (Homo sapiens), P00519 [T315I]; experiment: Inhibition of ABL1 T315I mutant (unknown origin) assessed as remaining activity at 1 uM by Kinome scan method relative to control
Outline: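 Active-site-dependent competition-binding (KINOMEscan) panel of 468 kinases, test compound at 1 μM (from a 10 mM DMSO stock). Read-out is ctrl% = (test signal − positive control signal)/(negative control signal − positive control signal) × 100. DMSO is the negative control (100%) and a control compound is the positive control (0%). Lower ctrl% means tighter binding.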

[5] = target: Vascular endothelial growth factor receptor 2 (Homo sapiens) (UniProt P35968); experiment: Inhibition of VEGFR2 (unknown origin) assessed as remaining activity at 1 uM by Kinome scan method relative to control
Chain of Vascular endothelial growth factor receptor 2 (Homo sapiens) (P35968 whole entry): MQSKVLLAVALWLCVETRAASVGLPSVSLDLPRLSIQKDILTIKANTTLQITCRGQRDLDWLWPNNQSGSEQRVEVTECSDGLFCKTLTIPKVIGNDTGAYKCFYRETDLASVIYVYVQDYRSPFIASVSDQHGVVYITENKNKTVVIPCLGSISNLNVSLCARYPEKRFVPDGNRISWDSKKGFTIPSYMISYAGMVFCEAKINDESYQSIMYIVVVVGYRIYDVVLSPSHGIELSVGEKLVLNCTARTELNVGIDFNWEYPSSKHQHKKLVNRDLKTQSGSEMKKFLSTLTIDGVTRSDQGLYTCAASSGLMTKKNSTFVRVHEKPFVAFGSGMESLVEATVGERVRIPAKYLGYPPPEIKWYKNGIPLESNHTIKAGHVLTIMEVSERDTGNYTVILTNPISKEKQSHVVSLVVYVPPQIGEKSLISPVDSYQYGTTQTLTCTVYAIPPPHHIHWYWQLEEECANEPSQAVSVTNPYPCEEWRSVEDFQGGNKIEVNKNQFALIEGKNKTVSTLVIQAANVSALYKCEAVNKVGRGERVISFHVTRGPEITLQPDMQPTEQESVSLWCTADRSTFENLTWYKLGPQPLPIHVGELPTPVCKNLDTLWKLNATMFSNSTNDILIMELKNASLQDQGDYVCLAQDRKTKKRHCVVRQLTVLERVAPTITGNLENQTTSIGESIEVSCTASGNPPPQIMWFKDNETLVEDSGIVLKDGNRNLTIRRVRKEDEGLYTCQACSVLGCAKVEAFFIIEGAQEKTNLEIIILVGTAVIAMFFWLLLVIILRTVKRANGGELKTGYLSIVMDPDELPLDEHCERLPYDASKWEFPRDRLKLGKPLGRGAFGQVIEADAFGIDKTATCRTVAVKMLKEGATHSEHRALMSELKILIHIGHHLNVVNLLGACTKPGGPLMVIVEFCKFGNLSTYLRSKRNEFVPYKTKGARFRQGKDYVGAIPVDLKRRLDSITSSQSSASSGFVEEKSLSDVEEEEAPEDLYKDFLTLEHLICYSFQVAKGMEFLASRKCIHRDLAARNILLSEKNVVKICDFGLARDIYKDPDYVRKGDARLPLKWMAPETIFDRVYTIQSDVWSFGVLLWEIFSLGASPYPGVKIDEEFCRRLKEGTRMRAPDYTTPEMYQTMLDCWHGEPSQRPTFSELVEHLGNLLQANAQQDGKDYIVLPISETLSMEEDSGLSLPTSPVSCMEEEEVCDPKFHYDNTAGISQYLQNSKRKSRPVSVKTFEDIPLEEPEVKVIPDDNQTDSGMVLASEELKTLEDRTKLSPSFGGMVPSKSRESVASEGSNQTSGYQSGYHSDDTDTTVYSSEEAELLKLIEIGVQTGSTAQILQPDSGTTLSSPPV

[6] = target: Serine/threonine-protein kinase ULK3 (Homo sapiens) (UniProt Q6PHR2); experiment: Inhibition of ULK3 (unknown origin) assessed as remaining activity at 1 uM by Kinome scan method relative to control
[7] = target: Mitogen-activated protein kinase 9 (Homo sapiens) (UniProt P45984); experiment: Inhibition of JNK2 (unknown origin) assessed as remaining activity at 1 uM by Kinome scan method relative to control
[8] = target: Mitogen-activated protein kinase 13 (Homo sapiens) (UniProt O15264); experiment: Inhibition of P38delta (unknown origin) assessed as remaining activity at 1 uM by Kinome scan method relative to control
Chain of Mitogen-activated protein kinase 13 (Homo sapiens) (O15264 whole entry): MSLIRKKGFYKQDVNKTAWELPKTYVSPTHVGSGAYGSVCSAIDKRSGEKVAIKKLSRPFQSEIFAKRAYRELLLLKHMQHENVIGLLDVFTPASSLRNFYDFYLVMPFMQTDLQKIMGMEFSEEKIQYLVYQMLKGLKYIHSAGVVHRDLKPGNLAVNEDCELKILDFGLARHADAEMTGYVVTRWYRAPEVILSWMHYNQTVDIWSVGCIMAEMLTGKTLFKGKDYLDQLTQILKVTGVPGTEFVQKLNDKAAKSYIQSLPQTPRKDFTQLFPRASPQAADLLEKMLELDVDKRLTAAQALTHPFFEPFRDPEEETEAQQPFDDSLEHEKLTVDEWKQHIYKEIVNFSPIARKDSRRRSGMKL

[9] = target: G protein-coupled receptor kinase 4 (Homo sapiens) (UniProt P32298); experiment: Inhibition of GRK4 (unknown origin) assessed as remaining activity at 1 uM by Kinome scan method relative to control
[10] = target: Beta-adrenergic receptor kinase 1 (Homo sapiens) (UniProt P25098); experiment: Inhibition of GRK2 (unknown origin) assessed as remaining activity at 1 uM by Kinome scan method relative to control
Chain of Beta-adrenergic receptor kinase 1 (Homo sapiens) (P25098 whole entry, canonical isoform): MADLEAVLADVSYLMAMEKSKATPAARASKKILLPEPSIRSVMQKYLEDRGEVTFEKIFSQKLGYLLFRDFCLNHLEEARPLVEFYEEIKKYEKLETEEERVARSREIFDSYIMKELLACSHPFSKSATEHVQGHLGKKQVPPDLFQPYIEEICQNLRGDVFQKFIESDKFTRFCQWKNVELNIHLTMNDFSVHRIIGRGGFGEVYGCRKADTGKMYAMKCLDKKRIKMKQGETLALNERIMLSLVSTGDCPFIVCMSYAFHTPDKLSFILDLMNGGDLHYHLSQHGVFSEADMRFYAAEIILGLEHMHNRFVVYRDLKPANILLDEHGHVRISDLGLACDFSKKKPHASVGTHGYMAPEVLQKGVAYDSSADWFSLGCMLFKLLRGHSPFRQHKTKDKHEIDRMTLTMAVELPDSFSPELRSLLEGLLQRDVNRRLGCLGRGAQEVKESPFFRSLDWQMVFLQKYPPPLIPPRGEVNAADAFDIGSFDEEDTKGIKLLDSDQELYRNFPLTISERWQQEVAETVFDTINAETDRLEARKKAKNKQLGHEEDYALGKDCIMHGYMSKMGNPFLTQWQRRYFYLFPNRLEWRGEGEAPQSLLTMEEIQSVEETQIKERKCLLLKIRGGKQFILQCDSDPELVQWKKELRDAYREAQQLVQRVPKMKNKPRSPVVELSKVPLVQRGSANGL

[11] = target: Casein kinase I isoform alpha-like (Homo sapiens) (UniProt Q8N752); experiment: Inhibition of CSNK1A1L (unknown origin) assessed as remaining activity at 1 uM by Kinome scan method relative to control
Outline: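 Active-site-dependent competition-binding profiling (KINOMEscan) at 1 μM against a 468-kinase panel; compound supplied from a 10 mM DMSO stock. Read-out is ctrl% = (test signal − positive control signal)/(negative control signal − positive control signal) × 100. DMSO is the negative control (100%) and a control compound the positive control (0%). Lower ctrl% means tighter binding.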

[12] = target: T1, Serine/threonine-protein kinase 4 (Homo sapiens, UniProt Q13043); experiment: Inhibition of Flag-tagged full-length MST1 (unknown origin) transfected in HEK293T cells assessed as MOB1a phosphorylation level incubated for 3 hrs by immunoblot analysis
T1 sequence (Q13043 whole entry): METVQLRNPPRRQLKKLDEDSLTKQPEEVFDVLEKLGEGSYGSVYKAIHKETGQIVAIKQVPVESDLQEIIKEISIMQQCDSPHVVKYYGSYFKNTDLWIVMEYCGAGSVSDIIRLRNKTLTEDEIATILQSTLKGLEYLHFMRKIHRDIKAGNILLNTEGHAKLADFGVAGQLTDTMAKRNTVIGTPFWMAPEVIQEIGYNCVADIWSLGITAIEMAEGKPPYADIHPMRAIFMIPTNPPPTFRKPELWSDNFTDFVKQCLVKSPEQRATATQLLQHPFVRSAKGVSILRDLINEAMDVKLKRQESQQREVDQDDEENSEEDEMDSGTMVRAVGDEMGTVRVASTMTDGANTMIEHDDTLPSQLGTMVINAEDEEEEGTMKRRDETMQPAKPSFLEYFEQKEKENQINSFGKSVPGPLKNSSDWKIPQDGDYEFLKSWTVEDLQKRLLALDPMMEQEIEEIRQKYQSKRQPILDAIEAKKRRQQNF

[13] = Acute toxicity in mouse assessed as increase in liver/body weight ratio at 1 mg/kg,ip administrated once a daily for 3 weeks relative to control; assay type: organism-based; conditions: in vivo, 504 h
Outline: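 Postnatal mice dosed from 10 days of age with vehicle or 1 mg/kg once per day for 21 days (3 weeks). Vehicle is 0.1% citric acid aqueous solution containing 20% Kolliphor HS 15. Liver sections stained with H&E and by IHC for CK19 and BrdU, with positive cells quantified (n = 3). Liver/body weight ratio recorded (n = 4). Values are means ± SD versus vehicle, Student's t test.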

[14] = target: Mitogen-activated protein kinase kinase kinase 20 (Homo sapiens) (UniProt Q9NYL2); experiment: Inhibition of ZAK (unknown origin) assessed as remaining activity at 1 uM by Kinome scan method relative to control
Chain of Mitogen-activated protein kinase kinase kinase 20 (Homo sapiens) (Q9NYL2 2-800 limits assumed): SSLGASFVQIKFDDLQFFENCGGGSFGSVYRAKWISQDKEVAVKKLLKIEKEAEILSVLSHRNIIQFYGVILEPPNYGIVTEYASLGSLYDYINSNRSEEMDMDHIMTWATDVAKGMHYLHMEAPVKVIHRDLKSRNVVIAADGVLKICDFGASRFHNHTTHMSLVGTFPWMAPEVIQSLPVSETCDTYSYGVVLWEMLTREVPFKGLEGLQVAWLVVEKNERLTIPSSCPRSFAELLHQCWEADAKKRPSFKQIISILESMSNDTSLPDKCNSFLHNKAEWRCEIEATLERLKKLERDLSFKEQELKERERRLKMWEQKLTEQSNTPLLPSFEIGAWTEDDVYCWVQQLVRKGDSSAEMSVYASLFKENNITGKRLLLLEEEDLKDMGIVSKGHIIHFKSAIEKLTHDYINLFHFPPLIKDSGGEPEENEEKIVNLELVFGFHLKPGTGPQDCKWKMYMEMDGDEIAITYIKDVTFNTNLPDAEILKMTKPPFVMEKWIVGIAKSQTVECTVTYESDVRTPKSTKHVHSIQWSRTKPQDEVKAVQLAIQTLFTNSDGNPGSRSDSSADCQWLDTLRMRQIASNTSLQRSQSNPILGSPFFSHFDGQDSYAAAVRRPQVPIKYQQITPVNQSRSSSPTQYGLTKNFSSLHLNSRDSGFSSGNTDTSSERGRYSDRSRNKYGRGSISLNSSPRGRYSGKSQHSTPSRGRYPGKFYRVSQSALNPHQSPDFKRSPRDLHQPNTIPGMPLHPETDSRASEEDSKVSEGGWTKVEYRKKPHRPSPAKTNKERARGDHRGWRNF

HepG2 = experiment: Inhibition of Flag-tagged MST1 Y101F/D109A mutant (unknown origin) in human HepG2 cells assessed as MOB1 phosphorylation level at 0.3 to 10 uM by immunoblot analysis; assay type: cell-based; conditions: dose 0.3-10 µM
[15] = target: Phosphatidylinositol 4,5-bisphosphate 3-kinase catalytic subunit gamma isoform (Homo sapiens, UniProt P48736); experiment: Inhibition of PIK3CG (unknown origin) in presence of ATP by enzymatic assay
Chain of Phosphatidylinositol 4,5-bisphosphate 3-kinase catalytic subunit gamma isoform (P48736 whole entry, canonical isoform): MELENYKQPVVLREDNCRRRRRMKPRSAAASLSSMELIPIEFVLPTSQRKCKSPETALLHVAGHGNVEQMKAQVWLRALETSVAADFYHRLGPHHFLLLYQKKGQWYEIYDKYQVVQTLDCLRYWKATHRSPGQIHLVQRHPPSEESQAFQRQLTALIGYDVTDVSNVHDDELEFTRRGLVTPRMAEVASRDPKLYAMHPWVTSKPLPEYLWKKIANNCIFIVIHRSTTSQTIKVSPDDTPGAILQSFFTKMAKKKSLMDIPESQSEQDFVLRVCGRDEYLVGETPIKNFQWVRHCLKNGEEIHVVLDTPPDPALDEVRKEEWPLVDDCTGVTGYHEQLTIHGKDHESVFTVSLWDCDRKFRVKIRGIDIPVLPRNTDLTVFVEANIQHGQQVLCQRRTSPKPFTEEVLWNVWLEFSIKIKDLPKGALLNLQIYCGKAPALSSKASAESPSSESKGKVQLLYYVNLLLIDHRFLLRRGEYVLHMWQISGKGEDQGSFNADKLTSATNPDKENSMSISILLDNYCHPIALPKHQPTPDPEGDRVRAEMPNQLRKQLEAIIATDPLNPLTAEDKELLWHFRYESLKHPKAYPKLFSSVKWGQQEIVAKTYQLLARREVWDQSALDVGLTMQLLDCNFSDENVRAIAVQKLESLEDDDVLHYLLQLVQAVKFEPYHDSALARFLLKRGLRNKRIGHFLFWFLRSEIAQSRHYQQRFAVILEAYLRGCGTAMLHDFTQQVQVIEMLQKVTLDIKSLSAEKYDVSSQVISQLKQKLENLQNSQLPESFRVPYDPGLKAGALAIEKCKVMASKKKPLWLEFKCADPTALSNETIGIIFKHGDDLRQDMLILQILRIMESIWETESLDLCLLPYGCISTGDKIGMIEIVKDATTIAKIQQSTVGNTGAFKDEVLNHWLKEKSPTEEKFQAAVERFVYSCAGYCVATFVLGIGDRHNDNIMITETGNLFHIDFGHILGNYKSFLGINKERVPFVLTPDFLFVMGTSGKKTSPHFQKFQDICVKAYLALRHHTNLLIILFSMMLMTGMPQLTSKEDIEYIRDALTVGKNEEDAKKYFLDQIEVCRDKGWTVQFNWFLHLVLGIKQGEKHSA

[16] = Toxicity in DSS-induced mouse assessed as body weight loss at 1 mg/kg, ip administrated daily for over 1 to 21 days; assay type: organism-based; conditions: in vivo, time 1-21 day
Outline: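 Colitis was induced with oral DSS on days 1–7, with vehicle or 1 mg/kg i.p. daily, n = 12 per group. Body weight was recorded over days 1–21 as a percentage of day 1; means ± SD, Student's t test per time point.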

[17] = target: Tyrosine-protein kinase ABL1 (Homo sapiens) (UniProt P00519); experiment: Inhibition of phosphorylated ABL1 (unknown origin) assessed as remaining activity at 1 uM by Kinome scan method relative to control
[18] = target: Serine/threonine-protein kinase 3 (Homo sapiens, UniProt Q13188, Y101F)
Chain of Serine/threonine-protein kinase 3 (Q13188 whole entry Y101F, canonical isoform): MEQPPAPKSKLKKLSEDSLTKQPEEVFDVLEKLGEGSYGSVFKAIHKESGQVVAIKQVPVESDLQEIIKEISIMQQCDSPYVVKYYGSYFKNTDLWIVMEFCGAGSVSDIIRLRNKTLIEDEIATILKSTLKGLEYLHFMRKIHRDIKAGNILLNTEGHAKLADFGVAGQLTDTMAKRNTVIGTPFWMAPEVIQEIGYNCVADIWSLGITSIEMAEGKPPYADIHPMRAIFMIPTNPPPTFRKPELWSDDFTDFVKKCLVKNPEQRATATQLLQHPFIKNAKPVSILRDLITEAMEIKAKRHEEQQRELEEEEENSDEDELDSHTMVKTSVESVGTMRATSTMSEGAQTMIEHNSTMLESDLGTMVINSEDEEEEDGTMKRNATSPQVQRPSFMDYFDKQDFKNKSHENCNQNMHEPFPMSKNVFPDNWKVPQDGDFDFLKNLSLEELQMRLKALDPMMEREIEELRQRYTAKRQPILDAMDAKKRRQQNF

[19] = target: Phosphatidylinositol 4,5-bisphosphate 3-kinase catalytic subunit alpha isoform (Homo sapiens) (UniProt P42336); experiment: Inhibition of PIK3CA (unknown origin) assessed as remaining activity at 1 uM by Kinome scan method relative to control
[20] = target: Serine/threonine-protein kinase PLK2 (Homo sapiens) (UniProt Q9NYY3); experiment: Inhibition of PLK2 (unknown origin) assessed as remaining activity at 1 uM by Kinome scan method relative to control
Mus musculus = experiment: Protection against APAP induced liver injury in mouse assessed as decrease in ALT level at 1 mg/kg, ip administered at 2.5 hrs in the presence of NAC; assay type: functional, organism-based; conditions: Serum

SMILES: CN1C(=O)c2sccc2N(C)c2nc(Nc3ccc(S(N)(=O)=O)cc3)ncc21
- Activity [1]: 56%
- Activity [2]: 91%
- Activity [3]: Non-Toxic
- Activity [4]: 15%
- Activity [5]: 100%
- Activity [6]: 84%
- Activity [7]: 82%
- Activity [8]: 94%
- Activity [9]: 99%
- Activity [10]: 100%
- Activity [11]: 93%
- IC50 [12]: 71.1 nM
- Activity [13]: 15%
- Activity [14]: 82%
- inhibition (HepG2): Active
- IC50 [15]: 38.4 nM
- Activity [16]: Toxic
- Activity [17]: 13%
- IC50 [18]: 361 nM
- Activity [19]: 88%
- Activity [20]: 42%
- Activity (Mus musculus): Active
